This note sets out measurements from ChEMBL document CHEMBL1149639, “Anti-tumor agents 255: novel glycyrrhetinic acid-dehydrozingerone conjugates as cytotoxic agents” (2007).

Active and inactive are the calls of the source. No cut-off for these calls is given here. A value given as a limit tells only on which side of the number the result lay.

In the first assay the test system is 1A9. The assay is described as follows: Cytotoxicity against human 1A9 cells. Particulars: read-out: ED50 (the source's name). Type of assay: functional. In a few lines:
(§1)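 Sulforhodamine B assay after Rubinstein et al. Cells grown at 37 °C, humidified 5% CO2, in RPMI-1640 with 10% (v/v) FBS and 100 μg/mL kanamycin. Seeding density set per line to give final A562 of 1-2.5. Stocks in DMSO, final DMSO <1% (v/v). Two-day drug exposure, absorbance at 562 nm. ED50 (50% absorbance reduction vs untreated) interpolated from dose-response. Tests in duplicate.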
With `CC1(C)[C@@H](O)CC[C@]2(C)[C@H]3C(=O)C=C4[C@@H]5C[C@@](C)(C(=O)O)CC[C@]5(C)CC[C@@]4(C)[C@]3(C)CC[C@@H]12` [ENOXOLONE], the EC50 was greater than 21 µM.

On to `COc1ccc(/C=C/C(C)=O)c(OC(=O)[C@@]2(C)CC[C@]3(C)CC[C@]4(C)C(=CC(=O)[C@@H]5[C@@]6(C)CC[C@H](O)C(C)(C)[C@@H]6CC[C@]54C)[C@@H]3C2)c1`, for which the EC50 stood at 5.9 µM.

The next assay concerns HCT-8. Put plainly: Cytotoxicity against human HCT8 cells. The class given is functional. Conditions: read-out: ED50 (the source's name). In a few lines: as §1
Regarding `CC1(C)[C@@H](O)CC[C@]2(C)[C@H]3C(=O)C=C4[C@@H]5C[C@@](C)(C(=O)O)CC[C@]5(C)CC[C@@]4(C)[C@]3(C)CC[C@@H]12` [ENOXOLONE], the EC50 turned out to be 19.5 µM.

Regarding `COc1ccc(/C=C/C(C)=O)c(OC(=O)[C@@]2(C)CC[C@]3(C)CC[C@]4(C)C(=CC(=O)[C@@H]5[C@@]6(C)CC[C@H](O)C(C)(C)[C@@H]6CC[C@]54C)[C@@H]3C2)c1`, the EC50 is 2.6 µM.

The test system of the next assay is DU-145. Put plainly: Cytotoxicity against human DU145 cells. The class given is functional. Conditions: read-out: ED50 (the source's name). In a few lines: as §1
As to `CC1(C)[C@@H](O)CC[C@]2(C)[C@H]3C(=O)C=C4[C@@H]5C[C@@](C)(C(=O)O)CC[C@]5(C)CC[C@@]4(C)[C@]3(C)CC[C@@H]12` [ENOXOLONE], the EC50 is greater than 21 µM.

For `COc1ccc(/C=C/C(C)=O)c(OC(=O)[C@@]2(C)CC[C@]3(C)CC[C@]4(C)C(=CC(=O)[C@@H]5[C@@]6(C)CC[C@H](O)C(C)(C)[C@@H]6CC[C@]54C)[C@@H]3C2)c1`, the EC50 was greater than 15 µM.

For the next assay, the system named is KB. The assay is described as follows: Cytotoxicity against human KB cells. The class given is functional. Particulars: read-out: ED50 (the source's name). In a few lines:
as §1
Consider `CC1(C)[C@@H](O)CC[C@]2(C)[C@H]3C(=O)C=C4[C@@H]5C[C@@](C)(C(=O)O)CC[C@]5(C)CC[C@@]4(C)[C@]3(C)CC[C@@H]12` [ENOXOLONE], for which the EC50 was greater than 21 µM.

In the case of `COc1ccc(/C=C/C(C)=O)c(OC(=O)[C@@]2(C)CC[C@]3(C)CC[C@]4(C)C(=CC(=O)[C@@H]5[C@@]6(C)CC[C@H](O)C(C)(C)[C@@H]6CC[C@]54C)[C@@H]3C2)c1`, the EC50 is 6.2 µM.

The subject of another assay is A549. Put plainly: Cytotoxicity against human A549 cells.
Conditions: not given
The class given is functional. The method, boiled down: as §1
In the case of `CC1(C)[C@@H](O)CC[C@]2(C)[C@H]3C(=O)C=C4[C@@H]5C[C@@](C)(C(=O)O)CC[C@]5(C)CC[C@@]4(C)[C@]3(C)CC[C@@H]12` [ENOXOLONE], the outcome was inactive.

The assay is the same for the next values; noted with them: read-out: ED50 (the source's name).
With `COc1ccc(/C=C/C(C)=O)c(OC(=O)[C@@]2(C)CC[C@]3(C)CC[C@]4(C)C(=CC(=O)[C@@H]5[C@@]6(C)CC[C@H](O)C(C)(C)[C@@H]6CC[C@]54C)[C@@H]3C2)c1`, the EC50 stood at 15.5 µM.

The test system of another assay is KB-VIN. The assay is described as follows: Cytotoxicity against human KB-VIN cells by sulforhodamine B assay.
Conditions: not given
Type of assay: functional. The method, boiled down:
as §1
As for `CC1(C)[C@@H](O)CC[C@]2(C)[C@H]3C(=O)C=C4[C@@H]5C[C@@](C)(C(=O)O)CC[C@]5(C)CC[C@@]4(C)[C@]3(C)CC[C@@H]12` [ENOXOLONE], the result was inactive.

The next assay concerns LNCaP. Put plainly: Cytotoxicity against human LN-Cap cells. Conditions: read-out: ED50 (the source's name). Type of assay: functional. In a few lines: as §1
Turning to `CC1(C)[C@@H](O)CC[C@]2(C)[C@H]3C(=O)C=C4[C@@H]5C[C@@](C)(C(=O)O)CC[C@]5(C)CC[C@@]4(C)[C@]3(C)CC[C@@H]12` [ENOXOLONE], the EC50 is greater than 21 µM.

As for `COc1ccc(/C=C/C(C)=O)c(OC(=O)[C@@]2(C)CC[C@]3(C)CC[C@]4(C)C(=CC(=O)[C@@H]5[C@@]6(C)CC[C@H](O)C(C)(C)[C@@H]6CC[C@]54C)[C@@H]3C2)c1`, the EC50 is 1.9 µM.

Test system in another assay: not listed separately
The assay is described as follows: Cytotoxicity against human KB-VIN cells. The class given is functional. Particulars: KBVIN, read-out: ED50 (the source's name). The method, boiled down: as §1
As to `CC1(C)[C@@H](O)CC[C@]2(C)[C@H]3C(=O)C=C4[C@@H]5C[C@@](C)(C(=O)O)CC[C@]5(C)CC[C@@]4(C)[C@]3(C)CC[C@@H]12` [ENOXOLONE], the EC50 was greater than 21 µM.

Regarding `COc1ccc(/C=C/C(C)=O)c(OC(=O)[C@@]2(C)CC[C@]3(C)CC[C@]4(C)C(=CC(=O)[C@@H]5[C@@]6(C)CC[C@H](O)C(C)(C)[C@@H]6CC[C@]54C)[C@@H]3C2)c1`, the EC50 is greater than 15 µM.

The test system of a further assay is KB. The assay is described as follows: Cytotoxicity against human KB cells by sulforhodamine B assay. Type of assay: functional.
Conditions: not given
In a few lines:
as §1
A general note: The SRB assay estimates cell density from bound dye.
Take `CC1(C)[C@@H](O)CC[C@]2(C)[C@H]3C(=O)C=C4[C@@H]5C[C@@](C)(C(=O)O)CC[C@]5(C)CC[C@@]4(C)[C@]3(C)CC[C@@H]12` [ENOXOLONE]: the outcome was inactive.

A further assay deals with ZR-75-1. The assay is described as follows: Cytotoxicity against human ZR751 cells.
Conditions: not given
Type of assay: functional. The method, boiled down: as §1
Take `CC1(C)[C@@H](O)CC[C@]2(C)[C@H]3C(=O)C=C4[C@@H]5C[C@@](C)(C(=O)O)CC[C@]5(C)CC[C@@]4(C)[C@]3(C)CC[C@@H]12` [ENOXOLONE]: the outcome was inactive.

The assay is the same for the next values; noted with them: read-out: ED50 (the source's name).
Take `COc1ccc(/C=C/C(C)=O)c(OC(=O)[C@@]2(C)CC[C@]3(C)CC[C@]4(C)C(=CC(=O)[C@@H]5[C@@]6(C)CC[C@H](O)C(C)(C)[C@@H]6CC[C@]54C)[C@@H]3C2)c1`: the EC50 is greater than 15 µM.

The test system of another assay is PC-3. Put plainly: Cytotoxicity against human PC3 cells. The class given is functional. Conditions: read-out: ED50 (the source's name). The method, boiled down: as §1
Consider `CC1(C)[C@@H](O)CC[C@]2(C)[C@H]3C(=O)C=C4[C@@H]5C[C@@](C)(C(=O)O)CC[C@]5(C)CC[C@@]4(C)[C@]3(C)CC[C@@H]12` [ENOXOLONE], for which the EC50 is greater than 21 µM.

As to `COc1ccc(/C=C/C(C)=O)c(OC(=O)[C@@]2(C)CC[C@]3(C)CC[C@]4(C)C(=CC(=O)[C@@H]5[C@@]6(C)CC[C@H](O)C(C)(C)[C@@H]6CC[C@]54C)[C@@H]3C2)c1`, the EC50 was 7.4 µM.
